# Screening results: PubChem BioAssay, The Scripps Research Institute Molecular Screening Center
# The list is not random: actives were taken first. Their share in the collection is about 2.3%.
# ADAM17 inh: ADAM17 inhibition, QFRET primary screen; recombinant ADAM17, EDANS/DABCYL FRET peptide cleavage; hit rate 0.83% among 370,000; inhibition, % at 6.95 µM; P78536;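 active means inhibition above the mean of compounds lying between control limits plus 3 SD, set per campaign, cut at about 8.5% in these data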;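 further: 0% = DMSO-only wells as the low control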
# Target sequence (P78536 215-824 limits assumed): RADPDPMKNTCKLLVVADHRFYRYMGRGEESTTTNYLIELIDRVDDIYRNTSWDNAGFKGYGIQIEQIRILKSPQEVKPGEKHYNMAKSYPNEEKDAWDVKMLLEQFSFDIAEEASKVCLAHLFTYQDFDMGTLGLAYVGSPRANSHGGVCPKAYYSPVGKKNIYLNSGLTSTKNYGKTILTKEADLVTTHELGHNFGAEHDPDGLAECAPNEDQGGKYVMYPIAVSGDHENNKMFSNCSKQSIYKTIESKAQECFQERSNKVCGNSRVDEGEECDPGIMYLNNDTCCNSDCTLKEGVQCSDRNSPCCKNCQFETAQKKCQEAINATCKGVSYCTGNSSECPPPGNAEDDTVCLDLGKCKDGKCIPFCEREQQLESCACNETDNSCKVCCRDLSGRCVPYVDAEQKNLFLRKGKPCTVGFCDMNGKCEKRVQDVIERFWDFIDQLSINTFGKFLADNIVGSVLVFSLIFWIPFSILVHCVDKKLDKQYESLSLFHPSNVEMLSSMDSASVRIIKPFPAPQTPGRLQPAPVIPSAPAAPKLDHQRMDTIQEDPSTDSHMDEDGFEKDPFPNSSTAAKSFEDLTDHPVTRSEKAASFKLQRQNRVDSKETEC
# ADAM10 inh: inhibitors of human ADAM10 | O14672 | recombinant ADAM10, EDANS/DABCYL FRET peptide cleavage, 3 h | inhibition, % at 7 µM | hit rate 0.62% among 370,000;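 active means inhibition above a per-campaign cutoff equal to the mean of compounds falling between control-based bounds plus 3 SD, cut at about 20% in these data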;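 further: 0% = DMSO wells while the 100% control is not disclosed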
# Tn7 DDE FP: inhibitors of Tn7 peptide binding to human fibrin DD(E); hit rate 0.13% among 370,000; inhibition, % at 8.3 µM; P02675; FP displacement of FITC-Tn7 peptide from fibrin DD(E); 0% = median of compound wells per plate; AID 720508;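 active means inhibition above the mean of compounds falling within the control limits plus 3 SD of them, cut at about 14% in these data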;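 further: 0% = plate median of compound wells and 100% = 10 µM Aha-Tn7 peptide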
#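 Assay system: Human fibrin DD(E) protein | Medium: Tris buffer with calcium and detergent, pH 7.8 | Reagent: 0.1 µM fluorescent Tn7 | Compound dosing: Single point at 8.3 µM | Times: 10 min preincubation, 3 h with tracer, room temperature | Detection: Fluorescence polarization of the labelled Tn7 tracer | Controls: Aha-Tn7 high control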
# PLCb3 inh: PLC-beta3 (human) inhibition, primary screen. Q01970. Purified PLC-beta3, fluorogenic substrate, fluorescence. inhibition, % at 12.2 µM. hit rate 0.18% among 370,000. AID 720704; in the data active means inhibition above about 11%;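 further: 0% = median of compound wells on plate and 100% = full blocker control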
# PLC-gamma1 inh: blocks human PLC-gamma1 enzyme activity. purified PLC-gamma1, fluorogenic substrate, fluorescence. inhibition, % at 12.2 µM. hit rate 0.84% among 370,000. AID 720700; in the data active means inhibition above about 9.5%
# Tn6 DDE FP: inhibitors of Tn6 peptide binding to human fibrin DD(E) | Fibrin DD(E) TRITC-Tn6 fluorescence polarization displacement | inhibition, % at 8.3 µM | hit rate 0.21% among 370,000;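 active means inhibition above a per-campaign cutoff: mean of compounds within control limits plus 3 SD, cut at about 15% in these data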;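 further: 0% = median of all compound wells on the plate and 100% = blocking peptide control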
# ADAM10 confirm: human ADAM10 inhibition, confirmation; inhibition, % at 6.95 µM; shares compounds with ADAM10 inh; hit rate 1% among 2,100; ADAM10 QFRET peptide cleavage, EDANS fluorescence; AID 743208;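 active means inhibition above about 20% chosen separately for each screening run, limit read from the data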;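 further: 0% = DMSO wells and 100% = marimastat wells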
# ADAM17 counter: ADAM17 inhibition, counter-screen for ADAM10 exosite hits; shares compounds with ADAM10 inh; inhibition, % at 6.95 µM; hit rate 0.5% among 2,100; ADAM17 QFRET peptide cleavage, EDANS fluorescence;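 active means mean triplicate inhibition above the solvent-only control wells' mean plus 3 SD, cut at about 12% in these data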;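 further: 0% = DMSO wells and 100% = marimastat wells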
# ADAM10 counter: ADAM10 inhibition, counter-screen for ADAM17 exosite hits; AID 743256; recombinant ADAM10, EDANS/DABCYL FRET peptide cleavage, 3 h; hit rate 47% among 2,900; shares compounds with ADAM17 inh; inhibition, % at 6.95 µM;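 active means mean inhibition over the triplicate runs exceeds the activity threshold set in the earlier primary screen, cut at about 20% in these data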;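 further: 0% = DMSO wells and 100% = marimastat wells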
# ADAM17 confirm: human ADAM17 inhibition, confirmation; hit rate 65% among 2,900; shares compounds with ADAM17 inh; recombinant ADAM17, EDANS/DABCYL QFRET peptide cleavage; AID 743257; inhibition, % at 6.95 µM;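 active means mean inhibition across replicates above the hit cutoff set in the primary screen, cut at about 8.5% in these data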;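 further: 0% = DMSO wells and 100% = marimastat wells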
# Active calls of the source: *; nt = not tested or not shown.
SMILES,ADAM17 inh,ADAM10 inh,Tn7 DDE FP,PLCb3 inh,PLC-gamma1 inh,Tn6 DDE FP,ADAM10 confirm,ADAM17 counter,ADAM10 counter,ADAM17 confirm
COC(=O)C1=C(c2ccc(F)cc2OCc2ccccc2)C[C@@H]2CC[C@H]1N2C(=O)NCc1ccccc1OC,14.9*,27.8*,-4.2,3.7,9.2,4.5,3.7,1.9,20.7*,12.8*
Cc1ccc2nc(-c3ccc(CN4CCC(n5c(=O)[nH]c6cc(Cl)ccc65)CC4)cc3)c(-c3ccccc3)nc2c1,-21.1,-110.6,5.0,-50.1,-53.5,-8.7,nt,nt,nt,nt
COc1cccc(NP(=O)(Oc2ccccc2Cl)Oc2ccccc2Cl)c1,10.2*,23.2*,-3.1,-0.3,1.5,-0.3,8.4,3.2,44.7*,17.8*
COC(=O)C1=C(c2ccc(-c3ccccc3)c(F)c2)C[C@@H]2CC[C@H]1N2C(=O)NCCOc1ccccc1Cl,16.6*,28.1*,-16.3,-0.1,6.7,-10.1,6.8,1.8,27.8*,17.4*
O=S(=O)(c1ccc2ccccc2c1)N1Cc2cc(Br)ccc2-n2nncc2C1,-7.2,-14.8,-6.5,1.3,-0.6,1.9,nt,nt,nt,nt
COc1ccc(-n2nnnc2C(c2cccc(OC)c2OC)N2CCC(n3c(=O)[nH]c4ccccc43)CC2)cc1 (stereo not drawn),3.2,3.3,1.6,-5.5,-1.2,5.9,nt,nt,nt,nt
CCN(CCNc1ccc([N+](=O)[O-])c2cccnc12)S(=O)(=O)c1ccc(Cl)cc1,7.0,21.6*,-0.1,1.3,8.9,-1.9,5.0,0.9,nt,nt
COc1ccc(-n2nnnc2C(c2cccc3ccccc23)N2CCC3(CC2)C(=O)NCN3c2ccccc2)cc1 (stereo not drawn),8.6,21.2*,-7.9,2.4,3.1,-6.0,10.0,2.7,nt,nt
COC(=O)C1=C(c2ccccc2OCc2ccccc2)C[C@@H]2CC[C@H]1N2C(=O)NCCc1ccc(F)cc1,10.0*,20.6*,-6.6,4.3,4.0,0.7,4.2,1.6,15.6,6.9
O=c1[nH]c2ccccc2n1C1CCN(C(c2cccc3ccccc23)c2nnnn2Cc2ccccc2)CC1 (stereo not drawn),6.1,18.0,4.8,2.3,2.4,-4.0,nt,nt,nt,nt
Cc1ccc(OC(=O)N(C)C[C@@H]2OCc3ccccc3-c3c(n(C)c4ccccc34)C(=O)N([C@H](C)CO)C[C@H]2C)cc1,5.3,11.8,2.9,-0.1,-3.3,1.6,nt,nt,nt,nt
CCc1ccc(NP(=O)(Oc2ccccc2F)Oc2ccccc2F)cc1,11.9*,26.2*,5.2,-4.4,0.4,4.2,6.5,2.2,34.5*,19.7*
CCN(CCNc1ccc([N+](=O)[O-])c2cccnc12)S(=O)(=O)c1ccccc1,-2.2,-9.6,2.4,-1.2,-1.5,6.3,nt,nt,nt,nt
O=c1[nH]c(=O)n(-c2ccc(Cl)cc2)c(O)c1C=NCCN1CCCCC1,4.3,4.8,2.2,1.4,-0.3,5.4,nt,nt,nt,nt
CCCNC(=O)N1[C@H]2CC[C@@H]1C(C(=O)OC)=C(c1ccc(-c3ccccc3)c(F)c1)C2,16.3*,25.6*,-10.3,4.4,3.9,-0.2,0.2,0.2,19.0,10.5*
CCC1C(c2ccccc2)NC(c2ccccc2)CC1(O)c1ccc(F)cc1 (stereo not drawn),4.9,20.9*,-3.6,-5.6,5.4,-6.0,4.4,1.3,nt,nt
c1cncc(CNCCN2CCNCC2)c1,-3.2,-7.7,1.2,-9.9,0.7,-5.4,nt,nt,nt,nt
CCOC(=O)C1CCN(C(C)C(=O)c2c(C)[nH]c3cc(C)ccc23)CC1 (stereo not drawn),-4.1,-1.4,-1.2,-0.9,-0.3,-10.3,nt,nt,nt,nt
